Columns and labels:
[1] = Cytotoxicity against human MT4 cells after 96 hrs by MTT assay; assay type: cell-based
Outline: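 Exponentially growing MT-4 cells seeded at 1×10^5 cells/mL in RPMI-1640 with 10% FBS and incubated with serial compound dilutions at 37 °C and 5% CO2. Viability measured by MTT after 96 h. CC50 by linear regression against untreated controls.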

[2] = system: Human immunodeficiency virus 1; test: Antiviral activity against HIV1 3B infected in human MT4 cells assessed as inhibition of virus-induced cytopathogenicity after 4 days by MTT assay; assay type: functional, organism-based; conditions: Human immunodeficiency virus 1, 3B, MT4, 96 h
Outline: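 MT-4 cells (1×10^4/well) in RPMI with serial compound dilutions, infected with HIV-1 IIIB at 100 CCID50 (m.o.i. 0.01). Viability measured by MTT after 4 days at 37 °C. EC50 for 50% protection from cytopathogenicity obtained by linear regression against untreated controls.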

[3] = Cytotoxicity against MDBK cells after 48 to 96 hrs by MTT assay; assay type: cell-based, Bos taurus; conditions: cattle
Outline: (§1)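 Mock-infected MDBK (6×10^5 cells/mL, MEM-E with 10% horse serum) or BHK (1×10^6 cells/mL, MEM-E with 10% FBS) cells incubated with serial compound dilutions at 37 °C and 5% CO2. Viability measured by MTT after 48–96 h. CC50 by linear regression against untreated controls.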

[4] = Antiviral activity against BVDV1 NADL ATCC VR-534 infected in MDBK cells assessed as inhibition of virus-induced cytopathogenicity after 3 to 4 days by MTT assay; assay type: functional, cell-based, Bovine viral diarrhea virus 1-NADL; conditions: Bovine viral diarrhea virus isolates and strains, ATCC VR-534, MDBK
Outline: (§2)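 BHK (5×10^4/well) or MDBK (3×10^4/well) cells grown to confluent monolayers overnight, infected at m.o.i. 0.01 in maintenance MEM-Earl with 0.5% inactivated FBS. Serially diluted compounds added after 1 h. Viability read by MTT after 3–4 days at 37 °C. Values are expressed as % of untreated controls, and EC50 is derived by linear regression. Duplicate samples.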

[5] = Cytotoxicity against BHK21 cells by MTT assay; assay type: cell-based, Mesocricetus auratus; conditions: hamster, BHK-21 cells; outline: as §1
Yellow fever virus = test: Antiviral activity against Yellow fever virus 17D infected in BHK21 cells assessed as inhibition of virus-induced cytopathogenicity after 3 to 4 days by MTT assay; assay type: functional, cell-based; conditions: BHK-21
[6] = system: Mammalian orthoreovirus 1; test: Antiviral activity against Reovirus 1 3651 ATCC VR-214 infected in BHK21 cells assessed as inhibition of virus-induced cytopathogenicity after 3 to 4 days by MTT assay; assay type: functional, organism-based; conditions: Mammalian orthoreovirus 1, 3651 ATCC VR-214, BHK-21; outline: as §2
[7] = Cytotoxicity against african green monkey Vero 76 cells after 48 to 96 hrs by MTT assay; assay type: cell-based; conditions: chlorocebus sabaeus
Coxsackievirus B5 = test: Antiviral activity against Coxsackie virus type B5 Ohio-1 ATCC VR-29 infected in african green monkey Vero-76 cells assessed as reduction in viral plaque after 3 days by crystal violet staining; assay type: functional, organism-based; conditions: Enterovirus B, Ohio-1 ATCC VR-29, Vero 76, 72 h
Outline: (§3)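 Vero-76 monolayers (2×10^5 cells/well) infected for 2 h at 50–100 PFU/well. Unadsorbed virus removed. D-MEM with 1% inactivated FBS, 0.75% methylcellulose and serial compound dilutions added. Incubation at 37 °C for 3 days (CVB-5, HSV-1) or 5 days (RSV). Fixed and stained with 50% ethanol/0.8% crystal violet, then plaques counted. EC50 by linear regression versus untreated controls.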

Poliovirus 1 = test: Antiviral activity against Polio virus type 1 strain sabin ATCC VR-1562 infected in african green monkey Vero-76 cells assessed as reduction in viral plaque after 2 days by crystal violet staining; assay type: functional, cell-based, Human poliovirus 1 strain Sabin; conditions: Enterovirus C, ATCC VR-1562, Vero 76, 48 h
[8] = Antiviral activity against Human respiratory syncytial virus A2 ATCC VR-1540 infected in african green monkey Vero-76 cells assessed as reduction in viral plaque after 5 days by crystal violet staining; assay type: functional, cell-based; conditions: ATCC VR-1540, Vero 76, 120 h; outline: as §3
[9] = system: Vesicular stomatitis Indiana virus; test: Antiviral activity against Vesicular stomatitis virus indiana ATCC VR-1540 infected in african green monkey Vero-76 cells assessed as reduction in viral plaque after 2 days by crystal violet staining; assay type: functional, organism-based; conditions: ATCC VR-1540, Vero 76, 48 h
Human alphaherpesvirus 1 = test: Antiviral activity against Herpes simplex virus type 1 KOS ATCC VR-1493 infected in african green monkey Vero-76 cells assessed as reduction in viral plaque after 3 days by crystal violet staining; assay type: functional, organism-based; conditions: Human alphaherpesvirus 1, KOS ATCC VR1493, Vero 76, 72 h; outline: as §3
[10] = Cytotoxicity against human GS4.1 cells assessed as decrease in cell viability by Cell Titer glo assay; assay type: cell-based
Hepatitis C virus = test: Antiviral activity against Hepatitis C virus genotype 1b infected in human GS4.1 cells assessed as inhibition of viral replication after 72 hrs by ELISA; assay type: functional, organism-based, Hepacivirus hominis
Outline: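 Huh-7 cells carrying the genotype 1b replicon (GS4.1) seeded at 7.5×10^3/well with two-fold serial dilutions, top 75 µM, for 72 h at 37 °C. Cells fixed in acetone–methanol. NS4A quantified by ELISA with anti-NS4A antibody A-236, peroxidase conjugate and o-phenylenediamine, read at 492 nm. EC50 from four-parameter sigmoidal fit. Replicon-free Huh-7 served as negative control.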

[11] = Inhibition of HCV NS5B polymerase; set-up: species or system Hepacivirus hominis
Coxsackievirus B2 = test: Antiviral activity against Coxsackie virus type B2; assay type: functional, organism-based; conditions: Enterovirus B
Vaccinia virus = test: Antiviral activity against Vaccinia virus Elstree-Lister ATCC VR-1549 infected in african green monkey Vero-76 cells assessed as reduction in viral plaque after 3 days by crystal violet staining; assay type: functional, organism-based; conditions: Orthopoxvirus vaccinia, Elstree-Lister ATCC VR-1549, Vero 76, 72 h

SMILES: COc1ccc(-c2nc3cc(/C(C)=N/NC(N)=S)ccc3[nH]2)c(OC)c1
- CC50 at 96 h [1]: 72 µM
- EC50 [2]: > 72 µM
- CC50 [3]: > 100 µM
- EC50 [4]: 0.8 µM
- CC50 [5]: 28 µM
- EC50 (Yellow fever virus): > 28 µM
- EC50 [6]: > 28 µM
- CC50 [7]: > 100 µM
- EC50 (Coxsackievirus B5): > 100 µM
- EC50 (Poliovirus 1): > 100 µM
- EC50 [8]: > 100 µM
- EC50 [9]: > 100 µM
- EC50 (Human alphaherpesvirus 1): > 100 µM
- CC50 [10]: 11.3 µM
- EC50 (Hepatitis C virus): 1.11 µM

SMILES: O=C(O)c1ccc2c(c1)nc(-c1ccccn1)n2C1CCCCC1
- IC50 [11]: 4.3 µM

SMILES: Nc1ccc(/C=C/c2nc3ccccc3[nH]2)cc1
- EC50 (Coxsackievirus B2): 7 µM

SMILES: CC(=O)c1ccc2[nH]c(-c3ccc(-c4ccc([N+](=O)[O-])cc4)cc3)nc2c1
- EC50 (Yellow fever virus): 0.5 µM
- EC50 (Coxsackievirus B2): 1 µM

SMILES: O=C(O)c1ccc2c(c1)nc(-c1ccoc1)n2C1CCCCC1
- IC50 [11]: 1.6 µM

SMILES: C/C(=N\NC(N)=S)c1ccc2c(c1)nc(-c1ccc(C(F)(F)F)cc1)n2C1CCCCC1
- CC50 at 96 h [1]: 30 µM
- EC50 [2]: ≥ 30 µM
- CC50 [3]: > 100 µM
- EC50 [4]: > 100 µM
- CC50 [5]: > 100 µM
- EC50 (Yellow fever virus): > 100 µM
- EC50 [6]: > 100 µM
- CC50 [7]: > 100 µM
- EC50 (Coxsackievirus B5): > 100 µM
- EC50 (Poliovirus 1): > 100 µM
- EC50 [8]: > 100 µM
- EC50 [9]: > 100 µM
- EC50 (Vaccinia virus): > 100 µM
- EC50 (Human alphaherpesvirus 1): > 100 µM

SMILES: C/C(=N\NC(N)=S)c1ccc2c(c1)nc(-c1ccccc1)n2C1CCCCC1
- CC50 at 96 h [1]: 20 µM
- EC50 [2]: 10 µM
- CC50 [3]: 24 µM
- EC50 [4]: 4.5 µM
- CC50 [5]: 38 µM
- EC50 (Yellow fever virus): 9 µM
- EC50 [6]: > 38 µM
- CC50 [7]: 20 µM
- EC50 (Coxsackievirus B5): > 20 µM
- EC50 (Poliovirus 1): > 20 µM
- EC50 [8]: > 20 µM
- EC50 [9]: > 20 µM
- EC50 (Vaccinia virus): > 20 µM
- EC50 (Human alphaherpesvirus 1): > 20 µM

SMILES: COc1ccc(-c2nc3cc(C(C)=O)ccc3n2C2CCCCC2)cc1
- CC50 at 96 h [1]: 27 µM
- EC50 [2]: > 27 µM
- CC50 [3]: > 100 µM
- EC50 [4]: 21 µM
- CC50 [5]: > 100 µM
- EC50 (Yellow fever virus): 13.4 µM
- EC50 [6]: > 100 µM
- CC50 [7]: 30 µM
- EC50 (Coxsackievirus B5): > 30 µM
- EC50 (Poliovirus 1): > 30 µM
- EC50 [8]: > 30 µM
- EC50 [9]: > 30 µM
- EC50 (Vaccinia virus): > 30 µM
- EC50 (Human alphaherpesvirus 1): > 30 µM

SMILES: Nc1ccc(/C=C/c2nc3cc(Cl)ccc3[nH]2)cc1
- EC50 (Coxsackievirus B2): 7 µM
